Reference: ChEMBL document CHEMBL5346889, “Discovery of 4-oxo-N-phenyl-1,4-dihydroquinoline-3-carboxamide derivatives as novel anti-inflammatory agents for the treatment of acute lung injury and sepsis” (Eur J Med Chem, 2023)
Activity calls are given as the source filed them. The calls are words filed in the database; no cut-off is given here.

Columns and labels:
[1] = test system: Mus musculus; test: Protection against LPS-induced sepsis in C57/BL6 mouse model assessed as reduction in demarcation between white and red pulp at 20 mg/kg, po preincubated with compound followed by LPS stimulation for 1 hr by H and E staining based analysis; assay type: functional, organism-based
Summary of the method: (§1)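 Mice given 20 mg/kg orally, then intraperitoneal LPS 20 mg/kg 1 h later; n = 12 per group. Kidney, liver, heart and spleen weighed; spleen sections H&E-stained for histology.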

[2] = Cmax in rat at 10 mg/kg, po; assay type: ADME, organism-based; design: dose 10 mg/kg, route po; conditions: in vivo
Summary of the method: (§2)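 Rats dosed intravenously at 1 mg/kg or orally at 10 mg/kg; plasma pharmacokinetic parameters AUC(0-t), Tmax, T1/2, Cmax and oral bioavailability F derived from the two routes.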

[3] = test system: Mus musculus; test: Protection against LPS-induced sepsis in C57/BL6 mouse model assessed as reduction of obvious white pulp in spleen at 20 mg/kg, po preincubated with compound followed by LPS stimulation for 1 hr by H and E staining based analysis; assay type: functional, organism-based; summary of the method: as §1
[4] = test system: THP-1; test: Antiinflammatory activity in LPS-induced human THP-1 cells assessed as inhibition of LPS-induced IL-6 release preincubated for 30 mins followed by LPS stimulation for 24 hrs by ELISA method; assay type: functional, cell-based
Summary of the method: (§3)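 THP-1 or LX-2 cells in DMEM with 10% FBS, 37 °C, 5% CO2. Pretreated 30 min at 10, 5, 2.5 or 1.25 μM, then LPS 0.5 μg/mL for 24 h. IL-6 and TNF-α in medium measured by ELISA, normalized to lysate total protein; mean ± SEM of 3 independent experiments.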

[5] = test system: LX-2; test: Antiinflammatory activity in LPS-induced human LX2 cells assessed as inhibition of LPS-induced IL-6 release preincubated for 30 mins followed by LPS stimulation for 24 hrs by ELISA method; assay type: functional, cell-based; summary of the method: as §3
[6] = test system: Mus musculus; test: Antiinflammatory activity in LPS-induced C57/BL6 mouse acute lung injury model assessed as decrease in TNF-alpha expression level at 20 mg/kg via oral gavage preincubated for 30 mins followed by LPS stimulation for 6 hrs by RT-qPCR method; assay type: functional, organism-based; conditions: time 6.5 hrs
Summary of the method: (§4)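 Male C57BL/6 mice, six weeks old, n = 8 per group. Dosed 20 mg/kg orally 30 min before intratracheal LPS 5 mg/kg; dexamethasone 20 mg/kg as comparator. Lung tissue collected 6 h after LPS. RNA extracted with TRIzol; IL-6 and TNF-α transcripts by RT-qPCR, normalized to β-actin; n = 5 mice per group, mean ± SEM.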

[7] = Stability of the compound in pH 7.4 phosphate buffer measured upto 30 mins by UV-Vis analysis; assay type: physicochemical; conditions: pH 7.4, 0.5 h
Summary of the method: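 Dissolved in phosphate buffer pH 7.4; UV-visible absorption (OD) recorded over 30 min.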

[8] = test system: J774.A1; test: Inhibition of NF-kappaB pathway in LPS-induced mouse J774.A1 cells assessed as inhibition of p65 phosphorylation preincubated with compound for 2 hrs followed by LPS-stimulation and measured after 30 mins by Western blot analysis; assay type: cell-based; conditions: dose 5-10 µM, time 2.5 hrs
Summary of the method: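 J774A.1 cells preincubated with 10 or 5 μM or DMSO for 2 h, then LPS 0.5 μg/mL for 30 min. RIPA lysates run on 12.5% SDS-PAGE, transferred to PVDF, blocked with 5% milk; probed for IκB-α and p-p65, with GAPDH and p65 as loading controls; ECL detection; densitometry.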

[9] = test system: J774.A1; test: Cytotoxicity against mouse J774.A1 cells assessed as reduction in cell viability at 10 uM incubated for 24 hrs by MTT assay; assay type: functional, cell-based
Summary of the method: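 J774A.1 macrophages exposed to 10 μM for 24 h; MTT at 5 mg/mL added for 4 h; absorbance read at 490 nm; viability expressed as percent of DMSO control.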

[10] = test system: Mus musculus; test: Protection against LPS-induced sepsis in C57/BL6 mouse model assessed as reduction in periarterial lymphatic sheath thickening at 20 mg/kg, po preincubated with compound followed by LPS stimulation for 1 hr by H and E staining based analysis; assay type: functional, organism-based; summary of the method: as §1
[11] = test system: Mus musculus; test: Protection against LPS-induced C57/BL6 mouse acute lung injury model assessed as reduction in lung wet/dry ratio at 20 mg/kg via oral gavage preincubated for 30 mins followed by LPS stimulation for 6 hrs; assay type: functional, organism-based; conditions: time 6.5 hrs
Summary of the method: (§5)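 Mice dosed 20 mg/kg by gavage (dexamethasone 20 mg/kg comparator), intratracheal LPS 5 mg/kg 30 min later, killed at 6 h. Right upper lobe fixed in paraformaldehyde, H&E; lung wet/dry ratio; BALF protein, total cells and neutrophils counted; n = 5 mice per group, mean ± SEM.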

[12] = test system: Mus musculus; test: Antiinflammatory activity in LPS-induced C57/BL6 mouse acute lung injury model assessed as decrease in TNF-alpha level in BALF at 20 mg/kg via oral gavage preincubated for 30 mins followed by LPS stimulation for 6 hrs by ELISA; conditions: time 6.5 hrs
[13] = test system: Mus musculus; test: Protection against LPS-induced sepsis in C57/BL6 mouse model assessed as reduction in weight loss at 20 mg/kg, po preincubated with compound followed by LPS stimulation for 1 hr and measured every 24 hrs by 6 days; assay type: functional, organism-based; conditions: time 6.0 day
Summary of the method: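 Sepsis model in C57BL/6 mice, n = 12 per group: oral 20 mg/kg, then intraperitoneal LPS 20 mg/kg 1 h later; saline control. Survival checked every 12 h and body weight every 24 h for 6 days.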

[14] = test system: Mus musculus; test: Antiinflammatory activity in LPS-induced C57/BL6 mouse acute lung injury model assessed as decrease in TNF-alpha level in serum at 20 mg/kg via oral gavage preincubated for 30 mins followed by LPS stimulation for 6 hrs by ELISA; conditions: time 6.5 hrs
[15] = test system: Mus musculus; test: Protection against LPS-induced C57/BL6 mouse acute lung injury model assessed as reduction in number of neutrophils in BALF at 20 mg/kg via oral gavage preincubated for 30 mins followed by LPS stimulation for 6 hrs; assay type: functional, organism-based; conditions: time 6.5 hrs; summary of the method: as §5
[16] = AUC (0 to t) in rat at 1 mg/kg, iv; assay type: ADME, organism-based; design: dose 1 mg/kg, route iv; conditions: in vivo; summary of the method: as §2
[17] = Half life in rat at 1 mg/kg, iv; assay type: ADME, organism-based; conditions: in vivo; summary of the method: as §2
[18] = test system: Mus musculus; test: Protection against LPS-induced C57/BL6 mouse acute lung injury model assessed as improvement in alveolar wall thickening at 20 mg/kg via oral gavage preincubated for 30 mins followed by LPS stimulation for 6 hrs; assay type: functional, organism-based; conditions: time 6.5 hrs; summary of the method: as §5
[19] = test system: Mus musculus; test: Antiinflammatory activity in LPS-induced C57/BL6 mouse acute lung injury model assessed as decrease in IL-6 expression level at 20 mg/kg via oral gavage preincubated for 30 mins followed by LPS stimulation for 6 hrs by RT-qPCR method; assay type: functional, organism-based; conditions: time 6.5 hrs; summary of the method: as §4
[20] = test system: J774.A1; test: Antiinflammatory activity in LPS-induced mouse J774.A1 cells assessed as inhibition of LPS-induced TNF-alpha release preincubated for 30 mins followed by LPS stimulation for 24 hrs by ELISA method; assay type: functional, cell-based
Summary of the method: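 Dose-response in J774A.1 cells: 30 min pretreatment at 10, 5, 2.5 or 1.25 μM, then LPS 0.5 μg/mL for 24 h. IL-6 and TNF-α by ELISA, normalized to lysate protein; IC50 from the dose-response; 3 independent experiments, mean ± SEM.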

Cmax [2]: 1680 ng/mL
IC50 [4]: 1.33 µM
IC50 [5]: 2.62 µM
Stability [7]: Stable
AUC(0-t) [16]: 6320 ng·h/mL
half-life [17]: 8.9 h
IC50 [20]: 2.4 µM
Structure (SMILES): COc1cc2nccc(Oc3ccc(NC(=O)c4cn(-c5ccccc5)c5ccccc5c4=O)cc3)c2cc1OC
Activity [1]: Active
Activity [3]: Active
Activity [6]: Active
inhibition [8]: Dose-Dependent Effect
Activity [9]: inactive
Activity [10]: Active
Activity [11]: Active
Activity [12]: Active
Activity [13]: Active
Activity [14]: Active
Activity [15]: Active
Activity [18]: Active
Activity [19]: Active
inhibition ([20]; dose 1.25-10 µM, time 24.5 hrs): Dose-Dependent Effect
